The text below walks through data of the RNAGym collection of RNA variant scans (doi:10.1126/science.aae0568).

B1: tRNA (parent)
chain: GUUCCGUUGGCGUAAUGGUAACGCGUCUCCCUCCUAAGGAGAAGACUGCGGGUUCGAGUCCCGUACGGAACG

Fewer inactive variants are shown than the library holds.

Variants of B1 are the subject of this data set. As to the kind of experiment: yeast fitness relative to wild type (ratio to wild type); higher = fitter; tRNA-Arg(CCU), competitive growth, 37 C, YPD. In short, it runs like this: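 A pool of Saccharomyces cerevisiae strains, each with a tRNA-Arg(CCU) gene variant at the native genomic locus, was competed in YPD at 37°C for 24 hours across six parallel replicates. The variants had been chemically synthesised at a 3% per-site mutation rate over 69 sites, and gene amplicons before and after competition were read by 100-nucleotide paired-end sequencing. Darwinian fitness relative to wild type rested on changes in genotype frequencies. Genotypes required ≥ 100 starting reads, and estimates < 0.5 were set to 0.5.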
On to U8A U59A C66G A70C, for which the yeast fitness is at most 0.5.
U16A G48C C66U: the yeast fitness stood at 0.705.
For C27U C34G A40G C46G C49A U59C the value was at most 0.5.
For U26A A36G A37G C46G C49U U54C A70G the value was 0.754; for U7A C24U C33A A65U, 0.58.
For U2G A36U G67A G68C the value was at most 0.5; for U2G U13C A21G G39C C55U, at most 0.5; for A20C U26G A36C G38U A65U, at most 0.5.
Take A14U C29U A37U G41A: the yeast fitness was at most 0.5.
In the case of G18A C61G it was 0.681.
On to C5A U13C C29U, for which the yeast fitness is at most 0.5.
In the case of G10A C30U U47A it was at most 0.5.
In the case of C22U C34G A36U U47C A65C it was at most 0.5.
With C5A C22G U26A A57C G67A A69U, the yeast fitness is at most 0.5.
In the case of C34U U35A A57C G58A A70U it was 0.586; in that of U7C G12A U13C U26C C60U, at most 0.5.
As for C11U U13C C27G A69C, the yeast fitness is at most 0.5.
Consider C30U A40C A57C, for which the yeast fitness was at most 0.5.
C11U U35A G38A C55A C61G: the yeast fitness is at most 0.5.
For G10A U26A C49U C66U the value was at most 0.5.
For C4A A65U A69U the value was 0.774.
In the case of C4A C29G U47G U59G it was at most 0.5; in that of G9C A21U C66A, 0.585.
U8A G10A G38C: the yeast fitness was at most 0.5.
For U64G A65U the value was 0.648; for U3C A14G C22A C27G G39C, at most 0.5; for G9A G50A, 1.
In the case of C30G A65U it was 0.589; in that of A40U G56A, 0.843.
For G6A A20C C55U, the yeast fitness was 0.568.
As to A45C U53C C66U, the yeast fitness is at most 0.5.
For U32A A42G the value was 0.655; for G9A A40C A45G A57G, at most 0.5; for G41A G67A, 0.663.
Regarding U3A C4U U7A C24U U35C C49U C61G, the yeast fitness is at most 0.5.
In the case of C46G C61A A65C, the yeast fitness was at most 0.5.
As for G39A G41C C46A G68A, the yeast fitness came to 0.55.
In the case of C22U C31G G50A, the yeast fitness is 0.606.
Consider C5U A15C G18A U35C A42G, for which the yeast fitness is at most 0.5.
With A20C C34U C60A C66U, the yeast fitness was 0.605.
U3C U7G A14C C31A G50A G52C A65C: the yeast fitness is at most 0.5.
With G6A U16C C22U A37U C49A C62U, the yeast fitness was at most 0.5.
In the case of G6A C34A A37C A40U it was at most 0.5; in that of U7A C49G C66A, at most 0.5; in that of A15U C22A A43G G51C U59C C62U G68U, at most 0.5.
For C22G U47C A65U the value was 0.64; for A20U C49U A65C, 0.655.
For A14U C24U C33A G44C U47C C60G the value was at most 0.5; for C5G C29G A65G, 0.565; for C4G G9C C33G, 0.674.
For G10C C34A C55U, the yeast fitness was at most 0.5.
In the case of C29G A42U U47G A57C C61A it was at most 0.5.
In the case of C22U G44C A70U it was 0.711; in that of A45C G48C, 0.833.
For G6C U7G C24U C27A C60U the value was at most 0.5.
For the variant A14G C22A C29G C30G G48U, the yeast fitness stood at 0.618.
In the case of G18C A70U it was 0.737; in that of C4A U16A U32C C62U A70U, at most 0.5.
For the variant G23A U64G, the yeast fitness amounted to 0.717.
With A14G U26G A43C C46A, the yeast fitness is at most 0.5.
In the case of U16A C30A U35G it was at most 0.5; in that of U8G U16A C34A A36C U64C C66A, at most 0.5; in that of U2C C5G U59A, 0.613.
In the case of U26A U47G U54C it was at most 0.5.
For G23A C33U the value was 0.547; for U28A G41A, 0.697; for U2C C27A G41A C49A U53C U54C, at most 0.5.
A57U C60G: the yeast fitness was 0.532.
For A14C G25C C27G C34U U35A G38A U59A the value was at most 0.5; for C22U C27U A57G, 0.53.
In the case of C22G G23C C27A U28C U32C it was at most 0.5; in that of U3C G68A, 0.866; in that of G18A G50C, 0.615.
In the case of G17C C27U it was 0.617; in that of A14G C60A, 0.523.
For G25C C46G, the yeast fitness came to 0.938.
For the variant A15U C33A A37G U53C, the yeast fitness was 0.668.
For G9A C49U G68A the value was 0.668; for C27G U53C, at most 0.5.
Take A20U C62G G63C: the yeast fitness was found to be 0.601.
In the case of C5U U7A U28A it was 0.573.
As to G58C C60G, the yeast fitness was 0.683.
In the case of C4A C24G C62U A69C, the yeast fitness was 0.567.
For U19A U47G G50A the value was 0.55.
In the case of C4A A42G A45C it was at most 0.5.
For C34U A40G the value was 0.729; for C27G C31U C46G G51C, at most 0.5; for C34A U47C A57G A65U, at most 0.5.
For A40G C60G G63C, the yeast fitness was at most 0.5.
Turning to C11U A21U C30G A42G, the yeast fitness was 0.755.
For G12A C22U C30G C31A G39C A57G the value was at most 0.5; for C11A A20G C62A G67A, at most 0.5.
In the case of U8C U53A U64C it was at most 0.5; in that of U19C C31G C66G, at most 0.5; in that of A15G U28A C34G C46A, 0.501.
Take C31U G67A: the yeast fitness is 0.97.
In the case of C22G A43U C46G, the yeast fitness is at most 0.5.
For C4U G17A C34A A57U the value was at most 0.5; for G6C G10A A14C U16A C27U C33U, at most 0.5.
In the case of G6A C62U it was 0.921.
On to C30A A45U C49A G51A C62G, for which the yeast fitness was at most 0.5.
For C5G U35A A36C C55A, the yeast fitness is at most 0.5.
On to C5G U8G C11G C49A G52C, for which the yeast fitness was at most 0.5.
U13A C33A U54C: the yeast fitness was at most 0.5.
For C5U C11G C24U A42C A65C the value was 0.605; for A21G A43C A69U A70C, 0.762; for C4G C5U G23A C55A C61A, at most 0.5.
In the case of G6C G18A G51C A65C it was at most 0.5; in that of C29G C62U, 0.721.
For G10A U13A C24U the value was 0.599; for U8A U13A A15U C46G A69U, at most 0.5.
Turning to G6C G9A A21U U28C U35G A36C A65G C66A, the yeast fitness was at most 0.5.
For U16A G23A C29U C34G the value was 0.734; for G9A U54C C61G, 0.565; for A45C C49A U54C, at most 0.5.
With G10C A14G C22U A37G A40U C46A U54C, the yeast fitness is at most 0.5.
C29G A45C G52A: the yeast fitness is at most 0.5.
In the case of G12C A14G G25A G41C C61U A70G it was at most 0.5.
Turning to G68A A70C, the yeast fitness worked out at 0.861.
Regarding G10A A57U A65U, the yeast fitness is at most 0.5.
In the case of U8C U19C C55G it was at most 0.5.
In the case of C4A C34G A40U U47A G67C it was 0.55; in that of C24A C31G C34U, 0.616; in that of G9C C29U C30A G56A, at most 0.5.
U16C A40C: the yeast fitness was determined as 0.923.
In the case of U8C C11U G23A C31U A45C G48A G67A it was at most 0.5; in that of G9C G10C C61U, at most 0.5.
In the case of U19G C46A it was 0.932; in that of C5G A21C C33U, 0.535; in that of C11U G51A A65U, at most 0.5.
G17C G18C C22A C60A C66U: the yeast fitness turned out to be 0.561.
In the case of C34G U54C it was 0.569; in that of U7G C11G C34U G41A A65G, at most 0.5.
In the case of G12C A14U A20U G23A G68A it was at most 0.5; in that of U28C C31U G51A G63C, at most 0.5.
For U7A C55G, the yeast fitness is at most 0.5.
C11G G41A G67U G68C: the yeast fitness was determined as 0.569.
In the case of A14G G38C A65C it was at most 0.5; in that of C4U G25A G50C U54C, at most 0.5; in that of U26G U28A U53A, at most 0.5.
In the case of U3C U19C A20G it was 0.663.
As for U32A A42U U54C, the yeast fitness is at most 0.5.
With A14G A21C A36C A43U C60A, the yeast fitness turned out to be 0.554.
In the case of A14C U26C C29U A43G it was 0.59; in that of G10C A45C, 0.626.
For C29A U47A G68C the value was at most 0.5; for C5U U8C C11G A15U C49U G51A G63A, at most 0.5.
For G39A A45C C61A the value was 0.618; for A14G C31G C33U G38C G58C C66G, at most 0.5.
Turning to U2G C24U C55G A70U, the yeast fitness is at most 0.5.
In the case of G51C U54A A57C it was 0.859; in that of A15G U16C C34U G44C C61U, at most 0.5.
Turning to C34U C61G A70C, the yeast fitness amounted to 0.528.
For the variant A42C G48A, the yeast fitness is 1.07.
For A21G A36G U53A A57U A65U the value was at most 0.5; for C5G G23A G25C C49U, 0.544; for U26C, 0.988.
In the case of G44C U59A it was 0.581; in that of C5G G56A G58C, 0.756; in that of C22U C30U A37U C46G U64A G67A, at most 0.5.
For the variant C5G C22G C55U, the yeast fitness is at most 0.5.
Regarding C31G C49A, the yeast fitness was 0.734.
For U3G U19G the value was 0.641.
For U16C C29A C55G the value was 0.573; for U54A, 0.659.
For C34G G67C the value was 0.604; for U3C A43U, 0.987.
